Screens from PubChem BioAssay.
VIM-2 inhibitor: inhibitors of Pseudomonas aeruginosa VIM-2 metallo-beta-lactamase; inhibition, % at 5.6 µM; actives 0.89% (n = 290,000); purified VIM-2, nitrocefin hydrolysis, epi-absorbance fluorescence; AID 1527;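 active means inhibition above the mean of all tested compounds plus 3 SD, cutoff set per screening run, cut at about 7.5% in these data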;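 further: red hydrolysis product quenches plate fluorescence so inhibitors raise well fluorescence; 0% = enzyme with DMSO and 100% = DMSO without enzyme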
FID counter: counter-screen for HCV NS3 helicase inhibitors: DNA intercalator displacement. inhibition, % at 7.9 µM. AID 1845. DNA fluorescent intercalator displacement, fluorescence. actives 0.17% (n = 290,000); in the data active means inhibition above about 37%;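 further: 0% = vehicle and 100% = reference compound; higher means more ethidium bromide displaced from hairpin DNA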
IMP-1 inh: inhibitors of Pseudomonas aeruginosa IMP-1 metallo-beta-lactamase | purified IMP-1, nitrocefin hydrolysis, epi-absorbance fluorescence | inhibition, % at 5.6 µM | actives 0.45% (n = 290,000) | AID 1556;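 active means inhibition above the mean plus 3 SD of all compounds in the same screening run, cut at about 4.5% in these data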;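 further: 0% = IMP-1 with DMSO and 100% = DMSO wells lacking enzyme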
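System: Purified IMP-1 | Read-out basis: Percent enzyme inhibition | Controls: IMP-1 with DMSO as 0%, enzyme-free DMSO as 100% | Replicates: One well per compound | Doses: 5.6 µM nominal single concentration | Detection: Epi-absorbance fluorescence, 480 nm excitation, 530 nm emission | Incubation: 25 °C, 15 min preincubation, 25 min reaction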
HCV core dimer: blocks dimerization of HCV core protein; TR-FRET GST/Flag-core106 dimerization, 1536-well; inhibition, % at 5 µM; actives 0.33% (n = 300,000); AID 1899;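 active means inhibition above the mean of all tested compounds plus 3 SD, set per screening campaign, cut at about 45% in these data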
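System: GST-tagged and Flag-tagged HCV core protein residues 1-106 / Input: core106 proteins, GST 13.5 nM and Flag 17 nM / Buffer or medium: KF-containing HEPES buffer, pH 7.45, DTT, CHAPS, BSA / Probe or stimulus: Eu-anti-GST and XL665-anti-Flag labelled anti-tag antibodies / Schedule: 4 h, 22.5 °C incubation / Technique: TR-FRET 671 and 617 nm emission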
* = called active by the depositor; . = not tested or not shown. This is a sample that favours compounds with a hit; in the whole collection about 1.6% have one here.

SMILES | VIM-2 inhibitor | FID counter | IMP-1 inh | HCV core dimer
OC(COc1ccccc1)Cn1c2ccccc2c2ccccc21 (configuration not stated) | 0.4 | -5.1 | -3.0 | -3.8
O=C(COc1ccccc1)Nc1ccc(-c2nnc(-c3ccco3)o2)cc1 | -2.0 | 3.6 | -2.4 | 51.8*
O=c1c(=O)n(O)c2ccccc2n1O | 3.8 | 3.1 | 11.2* | -4.6
COc1cccc(CNC(=O)Cc2ccc(-c3ccccc3)cc2)c1 | -1.1 | -30.9 | 19.5* | 2.6
CC1CC(=O)c2cnc(NCC3CCCO3)nc2C1 (configuration not stated) | 0.0 | -6.2 | -2.3 | -2.8
C#CCOCCOCCOCCNc1nc(N2CCN(C(=O)[C@H](CCCCN)n3cc([C@@H](N)C(C)CC)nn3)CC2)nc(N2CCN(C(=O)[C@H](Cc3cc4ccccc4[nH]3)n3cc([C@@H](N)CC(C)C)nn3)CC2)n1 (some centres not stated) | -1.8 | 47.7* | -3.0 | -22.8
C=CCSC1=C(C#N)C(c2ccccc2OCC)C(C#N)C(=O)N1 (configuration not stated) | -1.0 | -5.6 | -1.0 | -0.4
CCOc1ccc2nc(N(CCN(CC)CC)C(=O)/C=C/c3cccs3)sc2c1 | -0.7 | 26.8 | -0.9 | -4.6
CCOc1ccccc1N1Cc2ccccc2C1 | -1.3 | -3.5 | -2.5 | 53.6*
COc1cc2cc(CN(CCN3CCOCC3)C(=O)Nc3ccc(F)cc3)c(=O)[nH]c2cc1OC | -1.3 | -11.2 | -2.6 | -1.2
O=C(/C=C/c1ccco1)N1CCCC(c2ccccc2)C1 (configuration not stated) | -3.5 | -15.4 | -1.1 | 48.0*
Cc1ccc(C2=C(c3ccc([N+](=O)[O-])cc3)C(=O)OC2)cc1C | -2.1 | -9.7 | 12.6* | 24.9
CC(=O)c1ccc(N2CCN(S(=O)(=O)c3c(C)[nH]c(C)c3C(=O)N3CCCCC3)CC2)cc1 | -0.6 | -47.8 | -1.0 | 0.3
Cc1cccc(Nc2c([N+](=O)[O-])ccc3nonc23)c1C | -1.6 | 2.9 | 0.2 | .
CCOc1cc(C(=O)OCC(=O)NCc2ccco2)cc(OCC)c1OCC | -1.6 | -22.8 | 3.9 | 52.3*
Cc1c(C)c2cc(Cl)c(O)c(CN3CCCC(C)C3)c2oc1=O (configuration not stated) | -4.8 | -5.8 | -5.7 | 3.9
O=C(Cn1cnc(S(=O)(=O)N2CCCC2)c1)Nc1cccc(Br)c1 | 0.2 | -9.6 | -0.5 | -6.4
CC1(C)CC(=O)c2cnc(NCC3CCCO3)nc2C1 (configuration not stated) | -1.4 | -6.0 | 6.0* | -8.0
CC(C)N1C(=O)CC(Nc2ccc(N3CCOCC3)cc2)C1=O (configuration not stated) | -1.7 | -17.1 | -8.3 | -1.1
C#CCOCCOCCOCCNc1nc(N2CCN(C(=O)[C@H](CCCCN)n3cc([C@@H](N)CO)nn3)CC2)nc(N2CCN(C(=O)[C@H](Cc3cc4ccccc4[nH]3)n3cc([C@@H](N)CC(C)C)nn3)CC2)n1 | -0.2 | 48.9* | -2.2 | -20.5
CCN1CCCC1Cn1cnc2c([nH]c3cccc(Cl)c32)c1=O (configuration not stated) | 8.2* | 17.2 | 1.6 | -0.4
COc1cc(S(=O)(=O)NCC2CCCO2)c(OC)cc1Cl (configuration not stated) | -3.6 | -2.2 | -4.4 | -4.2
COc1cccc(C2/C(=C(/O)c3ccccc3)C(=O)C(=O)N2Cc2ccco2)c1 (configuration not stated) | -0.3 | -13.2 | -3.1 | 7.7
Cn1c(=O)[nH]c(=O)c2c1nc(N1CCNCC1)n2Cc1ccccc1 | -1.3 | -4.8 | -2.0 | 2.4
COc1ccccc1NCc1nnc(-c2ccccc2)o1 | -0.8 | -11.8 | -1.4 | 5.3
SMILES | VIM-2 inhibitor | FID counter | IMP-1 inh | HCV core dimer
COC(=O)C(NC(=O)CCc1c(C)nc2c(c(C)nn2-c2ccccc2)c1C)C(C)C (configuration not stated) | 2.4 | -43.0 | 4.6* | .
COc1c(F)c(F)c(C(=O)Nc2ccccc2N2CCN(C(C)=O)CC2)c(F)c1F | -1.4 | -13.8 | -1.1 | 47.3*
COc1ccc(N=Cc2sc(O)c3ccccc23)cc1 | 1.9 | -0.1 | 8.3* | -39.3
CCOc1ccccc1N1Cc2cc(C)c(C)cc2C1 | -3.3 | -14.0 | -3.7 | 66.7*
COc1ccccc1/C=C(/CC(=O)NCc1ccc(F)cc1)c1nc2ccccc2s1 | 1.1 | -21.8 | -2.0 | 66.7*
Cc1c(Br)cc(C(=O)NCc2ccco2)c(C)c1C | -2.3 | -11.5 | -2.8 | 48.5*
CC1(C)C(=O)Nc2ccccc2N1C(=O)COC(=O)C12CC3CC(CC(O)(C3)C1)C2 | -0.4 | -24.2 | -1.1 | 57.2*
c1ccc(Cn2c(SCc3nc4ccccc4s3)nnc2-c2ccco2)cc1 | 0.8 | -38.9 | -0.9 | 49.5*
Cc1onc(-c2ccccc2)c1C(=O)NC(=S)NNC(=O)c1ccccc1O | -2.6 | -12.2 | -4.7 | 7.8
O=C1c2cccc3c(O)ccc(c23)C(=O)N1Cc1ccccc1 | 11.0* | -11.1 | 4.3 | -12.2
CCc1cccc(Nc2c3c(nc4ncnn24)CCC3)c1 | 9.9* | -27.6 | -4.4 | -2.2
Cc1ccc(-n2c(CSc3nc(C)cc(C)n3)n[nH]c2=S)cc1 | 4.2 | -13.0 | -3.2 | -6.4
O=C(OCc1cc(=O)n2c(n1)sc1ccccc12)c1ccc(O)cc1O | -2.0 | -2.6 | -0.5 | 42.1
COc1ccc(CC(=O)NCc2ccccc2)cc1 | -1.8 | 1.4 | -1.4 | 11.9
CC[n+]1ccccc1/C=C/c1ccc(N(C)C)cc1 | -1.7 | -21.3 | -2.9 | .
CN1CCN(c2ccc(NC(=O)CSc3nnnn3-c3ccccc3Cl)cc2)CC1 | 4.7 | 37.5* | 0.1 | -6.5
CCCC(CCC)C(=O)Nc1ccc2c(c1)N(C(=O)CN1CCN(C)CC1)c1ccccc1CC2 | 2.5 | 48.6* | 0.2 | -12.2
CCSc1ncnc2c1sc1nc(-c3ccco3)c3c(c12)CC(C)(C)OC3 | 0.3 | -3.4 | 0.6 | 65.3*
CCN(CC)CCCNC(=O)c1cc2c(-c3cccc(OC)c3)nn(C)c2s1 | 7.7 | 26.9 | -5.0 | -0.6
O=C1CN(C(=O)COC(=O)C23CC4CC(CC(O)(C4)C2)C3)c2ccccc2N1 | -0.6 | -28.0 | -2.6 | -1.3
COc1cccc(C2c3[nH]c4ccccc4c3C[C@H]3C(=O)N(c4ccccc4C(=O)NCCCN4CCOCC4)C(=O)N23)c1 (some centres not stated) | 0.8 | 44.7* | 0.0 | -9.2
O=C(COc1ccc(Br)cc1Cl)c1ccc[nH]1 | -3.2 | -6.6 | -3.9 | 7.1
COCc1nnc(NC(=O)CCc2ccccc2)s1 | -0.4 | -3.3 | -4.9 | -4.5
CC(=O)Nc1ccc(Cc2nc3c([nH]2)c(=O)n(C)c(=O)n3C)cc1 | 0.5 | -1.0 | 11.8* | -5.4
COc1ccc(CNC(=O)C(=O)c2cn(CC(=O)N3CCOCC3)c3ccccc23)cc1 | -0.2 | -42.2 | -0.8 | -3.6
SMILES | VIM-2 inhibitor | FID counter | IMP-1 inh | HCV core dimer
O=C(CSc1nnc(NC(=O)c2cccc(F)c2)s1)NC1CCCC1 | 11.3* | -11.4 | -2.3 | 0.3
CCN1/C(=C2\SC(=S)N(Cc3ccccc3)C2=O)Sc2ccccc21 | -2.0 | -0.6 | -1.6 | -5.9
CCN(CC)CCCNC(=O)c1ccc(N2CCCCC2)c(NS(=O)(=O)c2ccc(C)cc2)c1 | 4.4 | 50.5* | -1.1 | -7.5
CCC(CO)NC(=O)c1ccc(-c2nn(C)c(=O)c3ccccc23)cc1 (configuration not stated) | 3.2 | -8.0 | -4.0 | -2.1
Cc1[nH]c2c(C)cccc2c1CCNC(=O)c1ccc2c(c1[N+](=O)[O-])C(=O)c1ccccc1C2=O | 0.0 | 7.2 | -3.1 | 59.6*
CS(=O)(=O)Nc1ccc(-c2ccc(/C=C3\SC(N)=NC3=O)o2)cc1 | 8.8* | -7.5 | -0.3 | -25.8
